Experiments:
KDM3A = biological target: T1, KDM3A (Homo sapiens, UniProt Q9Y4C1); assay: Western blot KDM3A degradation in SW480 cells; type: cell-based; details: SW480 cells, 16 hours
T1 sequence (Q9Y4C1 1-1321): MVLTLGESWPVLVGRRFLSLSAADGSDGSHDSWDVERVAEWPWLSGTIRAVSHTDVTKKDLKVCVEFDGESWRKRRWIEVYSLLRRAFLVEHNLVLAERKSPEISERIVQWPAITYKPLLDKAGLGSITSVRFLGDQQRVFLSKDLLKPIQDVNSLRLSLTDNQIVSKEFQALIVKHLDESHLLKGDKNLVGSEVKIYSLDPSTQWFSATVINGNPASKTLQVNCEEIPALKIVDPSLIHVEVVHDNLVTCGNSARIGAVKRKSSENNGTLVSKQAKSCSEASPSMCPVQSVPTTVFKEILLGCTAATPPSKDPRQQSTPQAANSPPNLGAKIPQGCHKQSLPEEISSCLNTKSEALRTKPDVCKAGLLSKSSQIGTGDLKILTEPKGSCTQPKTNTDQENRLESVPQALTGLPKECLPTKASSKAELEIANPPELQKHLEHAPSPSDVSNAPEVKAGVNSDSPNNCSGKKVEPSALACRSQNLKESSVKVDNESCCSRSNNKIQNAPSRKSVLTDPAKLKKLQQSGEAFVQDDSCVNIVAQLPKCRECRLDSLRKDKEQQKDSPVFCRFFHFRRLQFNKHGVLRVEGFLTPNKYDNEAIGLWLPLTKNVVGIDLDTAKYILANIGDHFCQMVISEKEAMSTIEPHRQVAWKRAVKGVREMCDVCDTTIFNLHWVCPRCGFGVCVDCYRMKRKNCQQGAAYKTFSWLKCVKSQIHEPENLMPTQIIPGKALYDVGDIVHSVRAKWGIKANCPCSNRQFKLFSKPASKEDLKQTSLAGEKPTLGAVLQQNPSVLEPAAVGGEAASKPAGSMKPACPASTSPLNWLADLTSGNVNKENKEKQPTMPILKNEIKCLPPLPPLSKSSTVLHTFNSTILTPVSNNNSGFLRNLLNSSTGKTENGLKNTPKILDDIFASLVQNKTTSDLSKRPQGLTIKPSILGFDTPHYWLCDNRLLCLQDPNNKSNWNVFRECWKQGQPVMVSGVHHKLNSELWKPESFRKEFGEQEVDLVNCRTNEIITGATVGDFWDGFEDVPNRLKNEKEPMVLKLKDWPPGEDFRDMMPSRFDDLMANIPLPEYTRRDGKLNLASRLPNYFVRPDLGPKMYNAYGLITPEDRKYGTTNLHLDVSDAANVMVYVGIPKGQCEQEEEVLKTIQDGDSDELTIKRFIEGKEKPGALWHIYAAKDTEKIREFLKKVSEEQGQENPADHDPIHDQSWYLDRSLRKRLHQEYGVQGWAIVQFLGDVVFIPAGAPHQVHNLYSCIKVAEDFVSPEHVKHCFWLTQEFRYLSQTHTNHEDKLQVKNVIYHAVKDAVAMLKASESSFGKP
Summary of the method: (§1)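 SW480 cells exposed to test compound for 16 h, then total lysates protein-normalised and run on SDS-PAGE. Semi-dry transfer to PVDF, 1 h block in 5% milk. Primary antibody overnight at 4 °C in 1% milk, secondary 1 h at RT, TBST washes, α-tubulin as loading control. Rescue arms co-treated with MLN4924 (1 μM) or pomalidomide (100 μM). Test compound at 0.1 μM for the KDM3A blot and 1 μM for the KDM3B blot.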

KDM3B = KDM3B (Homo sapiens, UniProt Q7LBC6); assay: Western blot KDM3B degradation in SW480 cells; type: cell-based; details: SW480 cells, 16 hours
Chain of KDM3B (Q7LBC6 whole entry): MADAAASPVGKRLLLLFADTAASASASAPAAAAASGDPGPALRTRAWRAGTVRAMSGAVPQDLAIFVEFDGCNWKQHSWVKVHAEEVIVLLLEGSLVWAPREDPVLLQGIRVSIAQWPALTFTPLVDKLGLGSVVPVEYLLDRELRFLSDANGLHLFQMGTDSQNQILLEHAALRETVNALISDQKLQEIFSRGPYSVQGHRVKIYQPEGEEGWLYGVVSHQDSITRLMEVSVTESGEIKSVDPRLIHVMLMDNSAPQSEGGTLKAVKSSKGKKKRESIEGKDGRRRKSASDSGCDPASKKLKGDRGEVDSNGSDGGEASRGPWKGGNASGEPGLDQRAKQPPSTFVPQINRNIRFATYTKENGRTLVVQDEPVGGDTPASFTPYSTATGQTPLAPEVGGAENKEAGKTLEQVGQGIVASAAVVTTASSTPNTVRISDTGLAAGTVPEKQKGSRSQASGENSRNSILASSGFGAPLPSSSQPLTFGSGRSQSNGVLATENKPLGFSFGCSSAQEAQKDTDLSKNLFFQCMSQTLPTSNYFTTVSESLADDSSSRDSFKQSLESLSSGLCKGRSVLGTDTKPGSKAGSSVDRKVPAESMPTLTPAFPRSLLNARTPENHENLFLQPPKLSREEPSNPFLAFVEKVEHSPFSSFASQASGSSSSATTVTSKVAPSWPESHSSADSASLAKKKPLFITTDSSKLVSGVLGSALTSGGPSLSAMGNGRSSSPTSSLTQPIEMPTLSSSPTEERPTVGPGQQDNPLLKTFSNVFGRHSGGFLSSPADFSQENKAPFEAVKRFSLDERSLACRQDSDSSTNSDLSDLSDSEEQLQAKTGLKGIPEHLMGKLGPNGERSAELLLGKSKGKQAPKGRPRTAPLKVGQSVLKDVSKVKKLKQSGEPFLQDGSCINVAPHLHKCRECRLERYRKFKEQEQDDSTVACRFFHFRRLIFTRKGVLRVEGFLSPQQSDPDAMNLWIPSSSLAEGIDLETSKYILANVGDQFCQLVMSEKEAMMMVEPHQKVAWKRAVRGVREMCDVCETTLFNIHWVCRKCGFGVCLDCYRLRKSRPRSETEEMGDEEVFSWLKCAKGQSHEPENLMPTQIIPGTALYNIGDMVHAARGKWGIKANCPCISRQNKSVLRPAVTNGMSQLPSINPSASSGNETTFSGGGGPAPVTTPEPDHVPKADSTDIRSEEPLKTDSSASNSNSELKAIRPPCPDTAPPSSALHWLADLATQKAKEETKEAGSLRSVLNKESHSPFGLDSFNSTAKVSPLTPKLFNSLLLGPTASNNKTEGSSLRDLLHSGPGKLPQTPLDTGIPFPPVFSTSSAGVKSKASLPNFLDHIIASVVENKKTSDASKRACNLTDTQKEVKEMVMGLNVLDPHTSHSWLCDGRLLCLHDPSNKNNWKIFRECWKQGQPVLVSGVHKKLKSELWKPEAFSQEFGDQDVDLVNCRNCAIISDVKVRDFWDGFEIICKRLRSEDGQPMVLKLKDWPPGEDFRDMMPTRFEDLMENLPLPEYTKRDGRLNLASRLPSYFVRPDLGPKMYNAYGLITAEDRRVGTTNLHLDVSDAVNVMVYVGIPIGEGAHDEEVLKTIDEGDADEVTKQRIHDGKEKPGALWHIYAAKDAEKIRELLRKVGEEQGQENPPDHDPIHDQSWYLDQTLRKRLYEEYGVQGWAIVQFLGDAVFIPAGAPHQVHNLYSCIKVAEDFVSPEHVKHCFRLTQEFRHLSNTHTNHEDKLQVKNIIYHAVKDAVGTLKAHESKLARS
Summary of the method: as §1

HCP-1 cells = assay: Clonogenic assay HCP-1; type: cell-based, human; details: HCP-1, 2 weeks
Summary of the method: (§2)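 Cells kept in DMEM with 10% FBS and 1% pen–strep, seeded at 500 cells/well and dosed with test compound once attached. Medium refreshed every 3 days for 2 weeks. Colonies stained with 0.5% crystal violet and photographed. ED50 obtained by image analysis.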

[1] = system: Wnt target genes in SW480 cells; assay: RT-qPCR of Wnt target gene expression in SW480; type: cell-based, human
Summary of the method: (§3)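 Cells in 6-well plates exposed to test compound for 16 h. Total RNA extracted; 1 μg reverse-transcribed with M-MuLV and random hexamers. SYBR Green qPCR for the named genes, quantified by 2ΔΔct against tubulin. Mean ± SD; unpaired two-tailed Student's t-test.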

[2] = system: Wnt target genes in HCP-1 cells; assay: RT-qPCR of Wnt target gene expression in HCP-1; type: cell-based, human
Summary of the method: as §3

ALDH^high-HCP-1 CSCs = assay: Tumor sphere formation assay HCP-1; type: cell-based, human; details: 2 weeks
Summary of the method: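 Trypsinised cells passed through a 40 μm strainer and stained with ALDEFLUOR. ALDHHigh cells sorted by FACS, with DEAB-treated cells as gating control. Plated at 1000 cells/well on ultra-low attachment in serum-free MEBM containing 2% B27, 20 ng mL−1 EGF, 10 ng mL−1 FGF, 1 ng mL−1 hydrocortisone, 5 μg mL−1 insulin and 100 μM β-mercaptoethanol. Dosed 1 h after plating; medium renewed at 1 week. Spheres >40 μm counted at 2 weeks for ED50.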

CRL-1790 cells = assay: CCK-8 based toxicity assay; type: cell-based, human
Summary of the method: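 Non-malignant human colon epithelial CRL-1790 cells grown in EMEM with 10% FBS and 1% pen–strep at 37 °C and 5% CO2. Seeded at 3 × 10^3 cells/well in 96-well plates, then exposed to test compound. Viability read by CCK-8 at 48 h as OD 450 nm. TD50 derived from the dose–response.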

[3] = system: KDM4 family proteins (KDM4A, KDM4B and KDM4C); assay: Western blot KDM4 family proteins in SW480 cells; type: cell-based, human
Summary of the method: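 Lysates from compound-treated SW480 cells normalised for total protein and resolved by SDS-PAGE. Semi-dry transfer to PVDF, 1 h block in 5% milk. Overnight incubation at 4 °C with anti-KDM4A, -KDM4B or -KDM4C antibody in 1% milk, secondary 1 h at RT, TBST washes, α-tubulin as loading control.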

SW480 cells = assay: Clonogenic assay SW480; type: cell-based, human; details: SW480, 2 weeks
Summary of the method: as §2

[4] = Hepatic metabolism S9 fraction incubation, human; details: 0.1 μM, plus glutathione, UDPGA, PAPS, 37 °C
[5] = Hepatic metabolism S9 fraction incubation, rat; details: 0.1 μM, plus glutathione, UDPGA, PAPS, 37 °C
CSC growth = details: most cell-based assays ref 16,17; cited from earlier work
[6] = system: 293T cells expressing a TCF-responsive luciferase reporter (293T-TCF-Luc); assay: Wnt luciferase reporter assay; type: cell-based; details: Homo sapiens, HEK-293T, 16 h, read-out: IC50 (293T-TCF-Luc)
Summary of the method: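 293T cells stably transduced with a lentiviral TCF/LEF–luciferase reporter and selected in puromycin ([…], 4 days). Seeded at 100 000 cells/well and dosed with test compound on attachment. Wnt signalling stimulated with 20 mM LiCl 4 h later. Lysates taken at 16 h; Bright-Glo luminescence normalised to total protein.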

In the case of `O=C1CCC(N2C(=O)c3cccc(NCCOCCOCCOCCNC(=O)c4ccc(O)c5ncccc45)c3C2=O)C(=O)N1` (stereo not drawn) [Compound 3, N-(2-(2-(2-(2-((2-(2,6-Dioxopiperidin-3-yl)-1,3-dioxoisoindolin-4-yl)amino)ethoxy)ethoxy)ethoxy)ethyl)-8-hydroxyquinoline-5-carboxamide], the “KDM3A degradation (western blot)” value (KDM3A) is reported as “little effect in degrading KDM3A and KDM3B” and the “KDM3B degradation (western blot)” value (KDM3B) is reported as “little effect in degrading KDM3A and KDM3B”.

With `O=C1CCC(N2C(=O)c3cccc(NCCOCCOCCOCCOCCOCCNC(=O)c4ccc(O)c5ncccc45)c3C2=O)C(=O)N1` (stereo not drawn) [Compound 5, N-(17-((2-(2,6-Dioxopiperidin-3-yl)-1,3-dioxoisoindolin-4-yl)amino)-3,6,9,12,15-pentaoxaheptadecyl)-8-hydroxyquinoline-5-carboxamide] the “KDM3A degradation (western blot)” value (KDM3A) was “little effect in degrading KDM3A and KDM3B” and the “KDM3B degradation (western blot)” value (KDM3B) was “little effect in degrading KDM3A and KDM3B”.

For `O=C1CCC(N2C(=O)c3cccc(NCCOCCOCCOCCOCCOCCOCCNC(=O)c4ccc(O)c5ncccc45)c3C2=O)C(=O)N1` (stereo not drawn) [Compound 6, N-(20-((2-(2,6-Dioxopiperidin-3-yl)-1,3-dioxoisoindolin-4-yl)amino)-3,6,9,12,15,18-hexaoxaicosyl)-8-hydroxyquinoline-5-carboxamide], the colony formation (HCP-1 cells) was “potently inhibited the colony formation”, the “suppression of Wnt target gene expression (AXIN2, DKK1, CCND1)” value ([1]; SW480, 50 μM, 16-hour treatment, in most cases) was no less than 50% and the “expression of colorectal CSC signature genes (ASCL2, RNF43, ZNRF3, LGR5)” value ([1]; SW480, 16 hours) was “strongly inhibited”. For the same compound, the “suppression of Wnt target gene expression (AXIN2, DKK1, CCND1)” value ([2]; HCP-1, 50 μM, 16-hour treatment, in most cases) was no less than 50%, the “expression of colorectal CSC signature genes (ASCL2, RNF43, ZNRF3, LGR5)” value ([2]; HCP-1, 16 hours) was “strongly inhibited” and the “ED50 HCP-1 (tumor sphere formation)” value (ALDH^high-HCP-1 CSCs) was 0.51 µM. The “cell growth of CRL-1790” value (CRL-1790 cells; 60 μM, two-day treatment) was “not dramatically affected”, the “TD50 CRL-1790” value (CRL-1790 cells; CCK8 assay, 48 h post drug treatment) was 400.3 µM and the “KDM3A degradation (western blot)” value (KDM3A) was “limited ability to degrade KDM3A and KDM3B”. The “effect on KDM4 family proteins” value [3] was “not dramatically affected”, the “KDM3B degradation (western blot)” value (KDM3B) was “limited ability to degrade KDM3A and KDM3B” and the colony formation (SW480 cells) was “potently inhibited the colony formation”.

With `O=C(O)Cc1ccccc1Nc1c(Cl)cccc1Cl` [Diclofenac, reference compound] the “CLint Human (liver, S9)” value [4] was 37.5 µL/min/mg and the “CLint Rat (liver, S9)” value [5] was 6.8 µL/min/mg.

In the case of `O=C(O)c1ccc(O)c2ncccc12` [IOX1, 8-Hydroxyquinoline-5-carboxylic acid, reference compound], the “ED50 HCP-1 (tumor sphere formation)” value (ALDH^high-HCP-1 CSCs) is given as 10.1 µM, the “effective concentrations for suppressing CSC growth” value (CSC growth) is given as 20 to 50 µM and the “KDM3A degradation (western blot)” value (KDM3A) is given as “did not induce KDM3A and KDM3B degradation”. For the same compound, the “KDM3B degradation (western blot)” value (KDM3B) was “did not induce KDM3A and KDM3B degradation” and the IC50 [6] was 48.6 µM.

Work on `CC(C)NCC(O)COc1cccc2ccccc12` (stereo not drawn) [Propranolol, reference compound] yielded a half-life at 0.1 μM ([4]; human, s9, t 1/2 Human (liver, S9)) greater than 2 h.

From paper PMC11393732 (RSC Medicinal Chemistry, 2024)
